Data from ChEMBL document CHEMBL1156362, “Antimalarial (+)-trans-hexahydrodibenzopyran derivatives from Machaerium multiflorum” (J Nat Prod, 2001).
≈ marks a conversion by molar mass, not a printed value.

Columns and labels:
[1] = Selectivity index, ratio of IC50 for african green monkey (Cercopithecus aethiops) Vero cells to IC50 for chloroquine-sensitive Plasmodium falciparum D6; assay type: toxicity, cell-based; details: read-out: Ratio IC50
[2] = Selectivity index, ratio of IC50 for african green monkey (Cercopithecus aethiops) Vero cells to IC50 for chloroquine-resistant Plasmodium falciparum W2; assay type: toxicity, cell-based; details: read-out: Ratio IC50
Plasmodium falciparum [3] = assay: Antimalarial activity against chloroquine-sensitive Plasmodium falciparum D6 by LDH reporter assay; assay type: functional, organism-based
Plasmodium falciparum [4] = assay: Antimalarial activity against chloroquine-resistant Plasmodium falciparum W2 by LDH reporter assay; assay type: functional, organism-based
Cryptococcus neoformans = assay: […] activity against Cryptococcus neoformans ATCC 90113 after 48 hrs by microplate assay; assay type: functional, organism-based
Summary of the method: (§1)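 IC50 values were read from a modified 96-well microplate growth-inhibition assay against ATCC strains: C. neoformans 90113, S. aureus 6535 and methicillin-resistant S. aureus 33591. Positive controls were amphotericin B and tetracycline, and DMSO served as the negative control.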

Staphylococcus aureus [5] = assay: Antibacterial activity against Staphylococcus aureus ATCC 6535 after 48 hrs by microplate assay; assay type: functional, organism-based; summary of the method: as §1
Staphylococcus aureus [6] = assay: Antibacterial activity against methicillin-resistant Staphylococcus aureus ATCC 33591 after 48 hrs by microplate assay; assay type: functional, organism-based; summary of the method: as §1
[7] = biological target: Cannabinoid receptor 1 (Homo sapiens) (UniProt P21554); assay: Displacement of [3H]CP-55940 from human recombinant CB1 receptor expressed in HEK293 cells at 1 uM; assay type: cell-based
Summary of the method: (§2)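 Radioligand binding assay for the CB1 site, using human recombinant HEK-293 cells as the receptor source. Compounds were screened in a primary assay at 1 and 0.1 µM and expressed as % affinity. A response above 50% of maximum stimulation or inhibition counted as significant. WIN-55,212-2 was the reference, with DMSO as placebo.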

[8] = biological target: Cannabinoid receptor 1 (Homo sapiens) (UniProt P21554); assay: Displacement of [3H]CP-55940 from human recombinant CB1 receptor expressed in HEK293 cells at 0.1 uM; assay type: cell-based; summary of the method: as §2
[9] = Cryptococcus neoformans, ATCC 90113, 48 h, read-out: IC50
[10] = Staphylococcus aureus, ATCC 6535, 48 h, read-out: IC50
[11] = Staphylococcus aureus, ATCC 33591, 48 h, read-out: IC50

Chain of Cannabinoid receptor 1 (Homo sapiens) (P21554 whole entry): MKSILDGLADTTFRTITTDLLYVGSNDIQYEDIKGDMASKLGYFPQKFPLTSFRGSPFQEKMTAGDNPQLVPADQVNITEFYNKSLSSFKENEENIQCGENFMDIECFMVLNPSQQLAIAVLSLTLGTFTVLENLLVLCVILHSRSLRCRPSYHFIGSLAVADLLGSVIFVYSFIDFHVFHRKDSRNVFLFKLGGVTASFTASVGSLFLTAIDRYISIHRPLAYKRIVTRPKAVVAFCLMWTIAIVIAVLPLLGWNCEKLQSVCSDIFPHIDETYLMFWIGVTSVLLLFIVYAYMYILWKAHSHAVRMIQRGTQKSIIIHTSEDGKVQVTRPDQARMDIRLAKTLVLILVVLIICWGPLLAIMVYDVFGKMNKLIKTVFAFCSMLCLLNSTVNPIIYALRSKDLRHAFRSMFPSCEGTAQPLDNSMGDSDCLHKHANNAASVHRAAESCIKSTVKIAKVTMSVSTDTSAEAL

| Compound | selectivity ratio [1] | selectivity ratio [2] | IC50 (Plasmodium falciparum [3]) | IC50 (Plasmodium falciparum [4]) | IC50 (Cryptococcus neoformans; [9]) | IC50 (Staphylococcus aureus [5]; [10]) | IC50 (Staphylococcus aureus [6]; [11]) | Activity [7] | Activity [8] | IC50 (Cryptococcus neoformans) | IC50 (Staphylococcus aureus [5]) | IC50 (Staphylococcus aureus [6]) |
| --- | --- | --- | --- | --- | --- | --- | --- | --- | --- | --- | --- | --- |
| C[C@@H]1CC[C@H]2[C@@H](C)C(=O)O[C@@H]3O[C@@]4(C)CC[C@@H]1[C@]32OO4 [ARTEMISININ] | > 952 | > 1080 |  |  |  |  |  |  |  |  |  |  |
| C[C@H]1CC[C@H]2[C@H](C1)c1c(O)cc(/C=C/c3ccccc3)cc1OC2(C)C [MACHAERIOL A] | > 3.2 | > 7.9 | 1.5 µg/mL (≈ 4.3 µM) | 0.6 µg/mL (≈ 1.72 µM) | 50 µg/mL (≈ 143 µM) | 15 µg/mL (≈ 43 µM) | 10 µg/mL (≈ 28.7 µM) | 7% | 10% |  |  |  |
| C[C@H]1CC[C@H]2[C@H](C1)c1c(O)cc(-c3cc4ccccc4o3)cc1OC2(C)C [MACHAERIOL B] | > 6.6 | > 40 | 0.72 µg/mL (≈ 1.99 µM) | 0.12 µg/mL (≈ 0.331 µM) |  | 5 µg/mL (≈ 13.8 µM) | 4.5 µg/mL (≈ 12.4 µM) | -3% | 3% | Not Active |  |  |
| C[C@@H]1[C@H](O)[C@@H](C)/C=C/C=C/C=C/C=C/C=C/C=C/C=C/[C@H](O[C@@H]2O[C@H](C)[C@@H](O)[C@H](N)[C@@H]2O)C[C@@H]2O[C@](O)(C[C@@H](O)C[C@@H](O)[C@H](O)CC[C@@H](O)C[C@@H](O)CC(=O)O[C@H]1C)C[C@H](O)[C@H]2C(=O)O [AMPHOTERICIN B] |  |  |  |  | 0.375 µg/mL (≈ 0.406 µM) |  |  |  |  |  | Not Active | Not Active |
| CN(C)[C@@H]1C(O)=C(C(N)=O)C(=O)[C@@]2(O)C(O)=C3C(=O)c4c(O)cccc4[C@@](C)(O)[C@H]3C[C@@H]12 [TETRACYCLINE] |  |  |  |  |  | 0.15 µg/mL (≈ 0.338 µM) | 0.15 µg/mL (≈ 0.338 µM) |  |  |  |  |  |
